Molecules are shown by their SMILES. pKd: −log10 of the molar value.

Sequence of Peptidyl-prolyl cis-trans isomerase A (P62937 whole entry): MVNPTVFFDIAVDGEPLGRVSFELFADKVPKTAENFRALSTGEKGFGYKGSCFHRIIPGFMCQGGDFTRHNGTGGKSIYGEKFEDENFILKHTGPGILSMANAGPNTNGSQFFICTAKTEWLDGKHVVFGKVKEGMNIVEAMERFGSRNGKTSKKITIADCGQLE

In the experiment the target is Peptidyl-prolyl cis-trans isomerase A (Homo sapiens, UniProt P62937). In words: Binding affinity towards cyclophilin A by fluorescence. The method, boiled down:
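Recombinant human cyclophilin A, expressed in E. coli with IPTG induction and partially purified by ammonium sulfate fractionation and DEAE-Sepharose. Intrinsic Trp fluorescence enhancement measured at room temperature in 50 mM Tris-HCl pH 7.6, 0.1 M NaCl. Kd from nonlinear least-squares fit to a quadratic binding equation.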
For orientation: pKd means the Kd on a negative log10 scale, so that one unit is a factor of ten. In the case of `COC(=O)[C@]12CCCN1C(=O)[C@](Cc1ccc3ccccc3c1)(NC(=O)OCc1ccccc1)CC2`, the negative logarithm of the Kd (pKd) was 5.33.
The figure for `COC(=O)[C@]12CCCN1C[C@@H](NC(=O)OC(C)(C)C)CC2` is below 3.70.
The compound `COC(=O)[C@]12CCCN1C(=O)[C@](Cc1ccc3ccccc3c1)(NC(C)=O)CC2` gave a negative logarithm of the Kd (pKd) of 5.82.
In the case of `COC(=O)[C@]12CCCN1C(=O)[C@@H](NC(=O)OC(C)(C)C)CC2` it was below 3.70; in that of `COC(=O)[C@]12CCCN1C(=O)[C@](Cc1ccc3ccccc3c1)(NC(=O)OC(C)(C)C)CC2`, 4.77; in that of `COC(=O)[C@]12CCCN1C(=O)[C@](Cc1ccccc1)(NC(=O)OCc1ccccc1)CC2`, 3.91.
In the case of `COC(=O)[C@]12CCCN1C[C@H](NC(=O)OC(C)(C)C)CC2` it was below 3.70; in that of `COC(=O)[C@]12CCCN1C(=O)[C@H](NC(=O)OCc1ccccc1)CC2`, below 3.70.
The figure for `COC(=O)[C@]12CCCN1C(=O)[C@H](NC(=O)OC(C)(C)C)CC2` is below 3.70; for `COC(=O)[C@]12CCCN1C(=O)[C@](Cc1ccccc1)(NC(=O)OC(C)(C)C)CC2` it is 3.85; for `COC(=O)[C@]12CCCN1C[C@](Cc1ccc3ccccc3c1)(NC(=O)OC(C)(C)C)CC2` it is 4.11.

The values are drawn from ChEMBL document CHEMBL1134550, “Structure-activity studies of ground- and transition-state analogue inhibitors of cyclophilin” (J Med Chem, 2001).
